ChEMBL document CHEMBL3232811, “Mineralocorticoid receptor antagonists: identification of heterocyclic amide replacements in the oxazolidinedione series” (Bioorg Med Chem Lett, 2014)

Legend:
Type in all cases: ADME, organism-based
Details in all cases: in vivo
[1] = Oral bioavailability in rat at 2 mg/kg
Outline: (§1)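 Rat PK: compound formulated at 1 mg/mL in PEG 200:water (70:30). Dosed iv at 1 mg/kg (n = 2) and orally at 2 mg/kg (n = 3). Blood concentrations measured by LC/MS/MS after protein precipitation with acetonitrile.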

Rattus norvegicus = assay: Dose normalized AUC in rat at 1 mg/kg, iv; set-up: dose 1 mg/kg, route intravenous; outline: as §1
[2] = Volume of distribution in rat at 1 mg/kg, iv and 2 mg/kg, po; outline: as §1

| bioavailability [1] [%] | AUC/dose (Rattus norvegicus) [µM·kg·h/mg] | Vd [2] [L/kg] | Structure (SMILES) |
| --- | --- | --- | --- |
| 44 | 3.7 | 1.2 | COc1cc(OC)cc(-c2nnc([C@@]3(Cc4ccccc4)OC(=O)N([C@H](C)c4ccccc4)C3=O)o2)c1 |
| 89 | 4.4 | 1 | C[C@H](c1ccccc1)N1C(=O)O[C@](Cc2ccccc2)(c2nnc(C3(c4ccccc4)CC3)o2)C1=O |
